Reference: ChEMBL document CHEMBL4680077, “Differentiation of skeletal osteogenic progenitor cells to osteoblasts with 3,4-diarylbenzopyran based amide derivatives: Novel osteogenic agents” (Eur J Med Chem, 2016)
Active and inactive are the calls of the source. The calls are words filed in the database; no cut-off is given here.

How the values were obtained:
[1] = Acute toxicity in Swiss albino mouse assessed as absolute uterus weight at 5 mg/kg, po measured after 7 days (reference value: 0.27+/- 0.07 g); assay type: organism-based; conditions: in vivo, 168 h, time 7 day
[2] = Acute toxicity in Swiss albino mouse assessed as cholesterol level at 300 mg/kg, po measured after 7 days (reference value: 265.76 +/- 24.78 mg/dL); assay type: organism-based; conditions: in vivo, 168 h, time 7 day
[3] = Acute toxicity in Swiss albino mouse assessed as absolute ovary weight at 5 mg/kg, po measured after 7 days (reference value: 0.04+/- 0.02 g); assay type: organism-based; conditions: in vivo, 168 h, time 7 day
[4] = Acute toxicity in Swiss albino mouse assessed as absolute kidney weight at 300 mg/kg, po measured after 7 days (reference value: 0.29 +/- 0.02 g); assay type: organism-based; conditions: in vivo, 168 h, time 7 day
[5] = Acute toxicity in Swiss albino mouse assessed as relative brain weight at 50 mg/kg, po measured after 7 days (reference value: 1.63 +/- 0.13 %); assay type: organism-based; conditions: in vivo, 168 h, time 7 day
[6] = Acute toxicity in Swiss albino mouse assessed as albumin level at 5 mg/kg, po measured after 7 days (reference value: 3.24 +/- 0.30 g/dL); assay type: organism-based; conditions: in vivo, 168 h, time 7 day
[7] = AUC (0 to 24 hrs) in Sprague-Dawley rat at 1 mg/kg, iv measured upto 24 hrs by LC-MS/MS analysis; assay type: ADME, organism-based; parameters: route intravenous, dose 1 mg/kg, time <=24; conditions: in vivo
In short: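 Female Sprague-Dawley rats (n = 4 per route), fasted overnight (12-14 h); 1 mg/kg orally in 0.25% CMC suspension, or an i.v. tail-vein bolus in DMSO-PEG400-ethanol-water (4:3:1:2). Retro-orbital blood was taken up to 24 h, and plasma was extracted with n-hexane (halofantrine IS). LC-MS/MS linear range 0.5-200 ng/mL. AUC0-24 was calculated by the linear trapezoidal rule, non-compartmental; mean ± S.D.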

[8] = Acute toxicity in Swiss albino mouse assessed as absolute liver weight at 1000 mg/kg, po measured after 7 days (reference value: 1.11 +/- 0.04 g); assay type: organism-based; conditions: in vivo, 168 h, time 7 day
[9] = Cmax in Sprague-Dawley rat at 1 mg/kg, po measured upto 24 hrs by LC-MS/MS analysis; assay type: ADME, organism-based; parameters: route oral, dose 1 mg/kg, time <=24; conditions: in vivo
In short: (§1)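 Female Sprague-Dawley rats (n = 4), fasted overnight 12–14 h, dosed orally at 1 mg kg-1 as a 0.25% CMC suspension and fed 3 h post-dose. Retro-orbital blood was taken from 0.25 to 24 h. Plasma was hexane-extracted and assayed by LC-MS/MS. Cmax and Tmax were read from the data; other parameters came from non-compartmental analysis. Mean ± S.D.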

Mus musculus [10] = assay: In vivo osteogenic activity in ovariectomized BALB/c mouse assessed as increase in bone stiffness at 1 to 10 mg/kg, po via gavage administered for 1 month by TKC Muromachi bone strength testing method; assay type: functional, organism-based; conditions: dose 1-10 mg/kg, time 1.0 months
In short: (§2)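 Ovariectomized balb/c mice were gavaged with 1 or 10 mg kg-1 daily for one month. Bones were then tested on a bone strength tester for energy, stiffness and force to break. Mean ± SEM compared with the Ovx vehicle group.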

[11] = Acute toxicity in Swiss albino mouse assessed as mortality at 5 to 1000 mg/kg, po measured after 7 days; assay type: organism-based; conditions: in vivo, 168 h, dose 5-1000 mg/kg, time 7 day
In short: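 Acute oral toxicity per OECD guidelines 420, 423 and 425. Swiss albino mice received a single oral dose at 5, 50, 300 or 1000 mg kg1 body weight, with vehicle controls. Animals were watched for morbidity, mortality and observational changes over 7 days. Tail-vein blood was then taken for hematology and serum biochemistry. Organs were inspected at sacrifice. n = 6 per group.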

[12] = Acute toxicity in Swiss albino mouse assessed as body weight at 5 mg/kg, po observed on day 1 (reference value: 20.38 +/- 0.24 g); assay type: organism-based; conditions: in vivo, 24 h, time 1 day
[13] = Acute toxicity in Swiss albino mouse assessed as absolute kidney weight at 5 mg/kg, po measured after 7 days (reference value: 0.29 +/- 0.02 g); assay type: organism-based; conditions: in vivo, 168 h, time 7 day
[14] = Acute toxicity in Swiss albino mouse assessed as absolute ovary weight at 300 mg/kg, po measured after 7 days (reference value: 0.04+/- 0.02 g); assay type: organism-based; conditions: in vivo, 168 h, time 7 day
Mus musculus [15] = assay: In vivo osteogenic activity in ovariectomized BALB/c mouse assessed as increase in energy required to break bone at 1 to 10 mg/kg, po via gavage administered for 1 month by TKC Muromachi bone strength testing method; assay type: functional, organism-based; conditions: dose 1-10 mg/kg, time 1.0 months; in short: as §2
[16] = Acute toxicity in Swiss albino mouse assessed as relative heart weight at 1000 mg/kg, po measured after 7 days (reference value: 0.51 +/- 0.02 %); assay type: organism-based; conditions: in vivo, 168 h, time 7 day
[17] = Acute toxicity in Swiss albino mouse assessed as monocyte count at 50 mg/kg, po measured after 7 days (reference value: 12.58 +/- 2.86 %); assay type: organism-based; conditions: in vivo, 168 h, time 7 day
[18] = Acute toxicity in Swiss albino mouse assessed as tissue protein level at 300 mg/kg, po measured after 7 days (reference value: 0.029 +/- 0.004 mg/ml); assay type: organism-based; conditions: in vivo, 168 h, time 7 day
[19] = Acute toxicity in Swiss albino mouse assessed as tissue protein level at 50 mg/kg, po measured after 7 days (reference value: 0.029 +/- 0.004 mg/ml); assay type: organism-based; conditions: in vivo, 168 h, time 7 day
[20] = Acute toxicity in Swiss albino mouse assessed as absolute heart weight at 5 mg/kg, po measured after 7 days (reference value: 0.12 g); assay type: organism-based; conditions: in vivo, 168 h, time 7 day
[21] = Acute toxicity in Swiss albino mouse assessed as haemoglobin level at 1000 mg/kg, po measured after 7 days (reference value: 10.86 +/- 0.87 g/dL); assay type: organism-based; conditions: in vivo, 168 h, time 7 day
[22] = Clearance in Sprague-Dawley rat at 1 mg/kg, po measured upto 24 hrs by LC-MS/MS analysis; assay type: ADME, organism-based; conditions: in vivo; in short: as §1
[23] = Acute toxicity in Swiss albino mouse assessed as relative liver weight at 50 mg/kg, po measured after 7 days (reference value: 6.81 +/- 2.14 %); assay type: organism-based; conditions: in vivo, 168 h, time 7 day
[24] = Acute toxicity in Swiss albino mouse assessed as absolute heart weight at 50 mg/kg, po measured after 7 days (reference value: 0.12 g); assay type: organism-based; conditions: in vivo, 168 h, time 7 day
[25] = Acute toxicity in Swiss albino mouse assessed as lymphocyte count at 5 mg/kg, po measured after 7 days (reference value: 37.97 +/- 1.80 %); assay type: organism-based; conditions: in vivo, 168 h, time 7 day
[26] = Acute toxicity in Swiss albino mouse assessed as tissue protein level at 1000 mg/kg, po measured after 7 days (reference value: 0.029 +/- 0.004 mg/ml); assay type: organism-based; conditions: in vivo, 168 h, time 7 day
[27] = Acute toxicity in Swiss albino mouse assessed as serum protein level at 5 mg/kg, po measured after 7 days (reference value: 0.66 +/- 0.01 mg/ml); assay type: organism-based; conditions: in vivo, 168 h, time 7 day
[28] = Elimination rate constant in Sprague-Dawley rat at 1 mg/kg, po measured upto 24 hrs by LC-MS/MS analysis; assay type: ADME, organism-based; conditions: in vivo; in short: as §1
[29] = Acute toxicity in Swiss albino mouse assessed as creatinine level at 300 mg/kg, po measured after 7 days (reference value: 0.97 +/- 0.07 mg/dL); assay type: organism-based; conditions: in vivo, 168 h, time 7 day
[30] = Acute toxicity in Swiss albino mouse assessed as body weight at 300 mg/kg, po measured on day 7 (reference value: 22.75 +/- 0.38 g); assay type: organism-based; conditions: in vivo, 168 h, time 7 day
[31] = Acute toxicity in Swiss albino mouse assessed as monocyte count at 1000 mg/kg, po measured after 7 days (reference value: 12.58 +/- 2.86 %); assay type: organism-based; conditions: in vivo, 168 h, time 7 day

Q: With `CCCCN(C)C(=O)CCCCOc1ccc([C@H]2c3ccc(OC)cc3OC(C)(C)[C@@H]2c2ccccc2)cc1` as the compound, how does the Activity [1] read?
A: Its Activity is 0.3 g.

Q: And the Activity [2]?
A: The Activity was 257.26 mg/dL.

Q: And the Activity [3]?
A: Its Activity is 0.07 g.

Q: What about the Activity [4] of the same compound?
A: Its Activity is 0.27 g.

Q: What about the Activity [5] of the same compound?
A: The Activity was 1.54%.

Q: What about the Activity [6] of the same compound?
A: The Activity was 3.97 g/dL.

Q: And the AUC(0-t) [7]?
A: The AUC(0-t) was 852 ng·h/mL.

Q: And the Activity [8]?
A: The Activity was 1.07 g.

Q: What about the Cmax [9] of the same compound?
A: The Cmax was 38.9 ng/mL.

Q: What about the Activity (Mus musculus [10]) of the same compound?
A: The Activity was “Active”.

Q: What about the Activity [11] of the same compound?
A: The Activity was “Non-Toxic”.

Q: What about the Activity [12] of the same compound?
A: The Activity was 20.65 g.

Q: And the Activity [13]?
A: The Activity was 0.28 g.

Q: And the Activity [14]?
A: Its Activity is 0.06 g.

Q: What about the Activity (Mus musculus [15]) of the same compound?
A: The Activity was “Active”.

Q: And the Activity [16]?
A: Its Activity is 0.57%.

Q: What about the Activity [17] of the same compound?
A: The Activity was 12.35%.

Q: And the Activity [18]?
A: The Activity was 0.034 mg/mL.

Q: And the Activity [19]?
A: The Activity was 0.036 mg/mL.

Q: And the Activity [20]?
A: Its Activity is 0.12 g.

Q: What about the Activity [21] of the same compound?
A: The Activity was 11.35 g/dL.

Q: What about the CL [22] of the same compound?
A: Its CL is 1.1 L/h/kg.

Q: What about the Activity [23] of the same compound?
A: The Activity was 5.17%.

Q: What about the Activity [24] of the same compound?
A: The Activity was 0.12 g.

Q: And the Activity [25]?
A: The Activity was 39.08%.

Q: And the Activity [26]?
A: Its Activity is 0.032 mg/mL.

Q: And the Activity [27]?
A: The Activity was 0.74 mg/mL.

Q: And the k el at 24 h [28]?
A: Its k el at 24 h is 5.39e-05 s⁻¹.

Q: And the Activity [29]?
A: Its Activity is 0.97 mg/dL.

Q: And the Activity [30]?
A: Its Activity is 23.31 g.

Q: And the Activity [31]?
A: Its Activity is 12.27%.
